The record followed here is ChEMBL document CHEMBL1124067, “Design of potent cyclic gonadotropin releasing hormone antagonists” (J Med Chem, 1988).

The target in experiment [1] is T1, Gonadotropin-releasing hormone receptor (Rattus norvegicus, UniProt P30969).
T1 sequence (P30969 whole entry): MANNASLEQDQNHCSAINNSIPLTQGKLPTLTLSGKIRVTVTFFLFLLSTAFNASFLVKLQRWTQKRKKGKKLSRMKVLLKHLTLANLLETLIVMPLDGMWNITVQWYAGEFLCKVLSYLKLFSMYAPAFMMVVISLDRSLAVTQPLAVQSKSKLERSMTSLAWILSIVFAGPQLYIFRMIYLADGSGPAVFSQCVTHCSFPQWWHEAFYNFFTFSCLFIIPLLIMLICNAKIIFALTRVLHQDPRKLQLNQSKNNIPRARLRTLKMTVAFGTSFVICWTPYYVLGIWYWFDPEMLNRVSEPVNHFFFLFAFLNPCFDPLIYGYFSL
As to the kind of experiment: Inhibitory binding constant for Gonadotropin-releasing hormone receptor.

In experiment [2] the test system is Rattus norvegicus. As to the kind of experiment: In vivo antiovulatory assay (AOA) carried out in rats injected sc. Type of experiment: functional. In short, it runs like this:
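Antiovulatory assay following Corbin and Beattie. Cycling rats injected sc at noon on proestrus with peptide dissolved in saline (200 μL). Dose in micrograms; read-out is the number of rats ovulating out of the total.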

For experiment [3], the species on record is Rattus norvegicus. As to the kind of experiment: Effect on GnRH-induced LH secretion in intact male rats at 20 ng of compound; ng of LH/mL. Type of experiment: functional.
The species named for experiment [4] is Rattus norvegicus. As to the kind of experiment: Effect on GnRH-induced LH secretion in intact male rats at 50 ng of compound; ng of LH/mL. The class given is functional.
The subject of experiment [5] is Rattus norvegicus. As to the kind of experiment: Effect of oral administration of compound (3 mg) on LH secretion by castrated male rats; ng of LH/mL. The class given is functional. The method in brief: (§1)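 Adult Sprague-Dawley male rats, castrated under light ether anesthesia 7-10 days before assay. Peptide dissolved in 2 N HOAc, then diluted in 0.1% BSA-0.04 M phosphate buffer pH 7.4. Given by gavage tube (0.5 mL) under ether. Blood sampled before treatment and 5 h after. Plasma LH in ng/mL, mean ± SEM, five rats per treatment.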

The target of experiment [6] is T2, Gonadotropin-releasing hormone receptor (Rattus norvegicus) (UniProt P30969).
T2 sequence (whole entry): T1 sequence (P30969 whole entry)
As to the kind of experiment: Inhibition of GnRH-stimulated LH secretion by cultured dispersed anterior pituitary cells. Type of experiment: functional, cell-based. Particulars: Pituitary gland cell. The method in brief: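 Cultured dispersed anterior pituitary cells. Antagonist inhibition of GnRH-stimulated LH secretion measured. Potency expressed relative to the standard [Ac-Δ3Pro1,DFpa2,DTrp3,6]GnRH (=1), with confidence range in parentheses.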

The test system of experiment [7] is Rattus norvegicus. As to the kind of experiment: Effect of oral administration of compound (1 mg) on LH secretion by castrated male rats; ng of LH/mL. Type of experiment: functional. In short, it runs like this: as §1

Values joined by “and” are separate entries in the source; they are usually repeats but may differ in a detail not shown here. Identical values can stand only once. Positions of bridges follow the written chain, without caps; N, C: chain ends. Non-standard residues stand in square brackets, D forms with d. Residues, ends and D or L forms follow the SMILES beside them. dPhe(4-Cl) = N[C@H](Cc1ccc(Cl)cc1)C(=O)O; dPhe(4-F) = N[C@H](Cc1ccc(F)cc1)C(=O)O; d2Nal = N[C@H](Cc1ccc2ccccc2c1)C(=O)O; d3Pal = N[C@H](Cc1cccnc1)C(=O)O; ΔPro = O=C(O)[C@@H]1C=CCN1; Dap = NC[C@H](N)C(=O)O

What is called Kd is the equilibrium constant for the complex coming apart. The low end stands for tighter binding, the high end for weaker binding. Regarding `CC(=O)N[C@H](Cc1ccc2ccccc2c1)C(=O)N[C@H](Cc1ccc(Cl)cc1)C(=O)N[C@H](Cc1cccnc1)C(=O)N[C@H]1CCC(=O)NC[C@@H](C(N)=O)NC(=O)[C@@H]2CCCN2C(=O)[C@H](CCCNC(=N)N)NC(=O)[C@H](CC(C)C)NC(=O)[C@@H](Cc2cccnc2)NC(=O)[C@H](CCCNC(=N)N)NC1=O` [listing 1 of 2 here], in experiment [1], the Kd came to 1 nM.

In experiment [1], `CC(=O)N[C@H](Cc1ccc2ccccc2c1)C(=O)N[C@H](Cc1ccc(F)cc1)C(=O)N[C@H](Cc1c[nH]c2ccccc12)C(=O)N[C@H]1CSSC[C@@H](C(N)=O)NC(=O)[C@@H]2CCCN2C(=O)[C@H](CCCN=C(N)N)NC(=O)[C@H](CC(C)C)NC(=O)[C@@H](CCCN=C(N)N)NC(=O)[C@H](Cc2ccc(O)cc2)NC1=O` came in with a Kd of 6 nM.

As for `CC(=O)N[C@H](Cc1ccc2ccccc2c1)C(=O)N[C@H](Cc1ccc(Cl)cc1)C(=O)N[C@H](Cc1cccnc1)C(=O)N[C@H]1CCC(=O)NC[C@@H](C(N)=O)NC(=O)[C@@H]2CCCN2C(=O)[C@H](CCCNC(=N)N)NC(=O)[C@H](CC(C)C)NC(=O)[C@@H](Cc2cccnc2)NC(=O)[C@H](CCCNC(=N)N)NC1=O` [listing 2 of 2 here], the Dose in the experiment on Rattus norvegicus [2] was 10 µg and 25 µg.

`CC(=O)N[C@H](Cc1ccc2ccccc2c1)C(=O)N[C@H](Cc1ccc(F)cc1)C(=O)N[C@H](Cc1c[nH]c2ccccc12)C(=O)N[C@H]1CNC(=O)C[C@@H](C(N)=O)NC(=O)[C@@H]2CCCN2C(=O)[C@H](CCCN=C(N)N)NC(=O)[C@H](CC(C)C)NC(=O)[C@@H](CCCN=C(N)N)NC(=O)[C@H](Cc2ccc(O)cc2)NC1=O` yielded a Kd in experiment [1] of 10 nM.

On to `CC(C)C[C@H](NC(=O)CNC(=O)[C@H](Cc1ccc(O)cc1)NC(=O)[C@H](CO)NC(=O)[C@H](Cc1c[nH]c2ccccc12)NC(=O)[C@H](Cc1cnc[nH]1)NC(=O)[C@@H]1CCC(=O)N1)C(=O)N[C@@H](CCCNC(=N)N)C(=O)N1CCC[C@H]1C(=O)NCC(N)=O` [GONADORELIN], for which the results for the Activity in the experiment listed under Rattus norvegicus [3] and in the experiment listed under Rattus norvegicus [4] were 1.84 and 2.42, respectively.

On to `CC(=O)N[C@H](Cc1ccc2ccccc2c1)C(=O)N[C@H](Cc1ccc(F)cc1)C(=O)N[C@H](Cc1c[nH]c2ccccc12)C(=O)N[C@H]1CNC(=O)C[C@@H](C(=O)NCC(N)=O)NC(=O)[C@H](CCCNC(=N)N)NC(=O)[C@H](CC(C)C)NC(=O)[C@@H](CCCNC(=N)N)NC(=O)[C@H](Cc2ccc(O)cc2)NC1=O`, for which the Kd in experiment [1] was greater than 100 nM.

In the case of `CC(=O)N[C@H](Cc1ccc2ccccc2c1)C(=O)N[C@H](Cc1ccc(F)cc1)C(=O)N[C@H](Cc1c[nH]c2ccccc12)C(=O)N[C@H]1CC(=O)NCCC[C@@H](C(N)=O)NC(=O)[C@@H]2CCCN2C(=O)[C@H](CCCN=C(N)N)NC(=O)[C@H](CC(C)C)NC(=O)[C@@H](CCCN=C(N)N)NC(=O)[C@H](Cc2ccc(O)cc2)NC1=O`, binding in experiment [1] was put at a Kd of 41 nM.

For `CC(=O)NC[C@H](NC(=O)[C@@H](Cc1cccnc1)NC(=O)[C@@H](Cc1ccc(Cl)cc1)NC(=O)[C@@H](Cc1ccc2ccccc2c1)NC(C)=O)C(=O)N[C@@H](CCCN=C(N)N)C(=O)N[C@H](Cc1cccnc1)C(=O)N[C@@H](CC(C)C)C(=O)N[C@@H](CCCN=C(N)N)C(=O)N1CCC[C@H]1C(=O)N[C@@H](CC(N)=O)C(N)=O` [listing 1 of 2 here], in the experiment on Rattus norvegicus [5], the Activity was 8.22. Also, in the experiment with Rattus norvegicus [2], the Dose is 50 µg.

Consider `CC(=O)N[C@H](Cc1ccc2ccccc2c1)C(=O)N[C@H](Cc1ccc(Cl)cc1)C(=O)N[C@H](Cc1cccnc1)C(=O)N[C@@H](CO)C(=O)N[C@@H](CCCNC(=N)N)C(=O)N[C@H](Cc1cccnc1)C(=O)N[C@@H](CC(C)C)C(=O)N[C@@H](CCCNC(=N)N)C(=O)N1CCC[C@H]1C(=O)N[C@H](C)C(N)=O` (Ac-[d2Nal][dPhe(4-Cl)][d3Pal]SR[d3Pal]LRP[dA]-NH2) [listing 1 of 2 here], for which the dissociation constant Kd in experiment [1] is 0.24 nM.

In turn, `CC(=O)N[C@H](Cc1ccc2ccccc2c1)C(=O)N[C@H](Cc1ccc(Cl)cc1)C(=O)N[C@H](Cc1cccnc1)C(=O)N[C@H]1CC(=O)NCCC[C@@H](C(N)=O)NC(=O)[C@@H]2CCCN2C(=O)[C@H](CCCNC(=N)N)NC(=O)[C@H](CC(C)C)NC(=O)[C@@H](Cc2cccnc2)NC(=O)[C@H](CCCNC(=N)N)NC1=O` registered an equilibrium dissociation constant (Kd) in experiment [1] of 11 nM.

Turning to `CC(=O)NC[C@H](NC(=O)[C@@H](Cc1cccnc1)NC(=O)[C@@H](Cc1ccc(Cl)cc1)NC(=O)[C@@H](Cc1ccc2ccccc2c1)NC(C)=O)C(=O)N[C@@H](CCCN=C(N)N)C(=O)N[C@H](Cc1cccnc1)C(=O)N[C@@H](CC(C)C)C(=O)N[C@@H](CCCN=C(N)N)C(=O)N1CCC[C@H]1C(=O)N[C@@H](CC(N)=O)C(N)=O` [listing 2 of 2 here], the Kd in experiment [1] amounted to 1 nM.

Regarding `CC(C)C[C@@H]1NC(=O)[C@@H](CCCN=C(N)N)NC(=O)[C@H](Cc2ccc(O)cc2)NC(=O)[C@@H](NC(=O)[C@@H](Cc2c[nH]c3ccccc23)NC(=O)[C@@H](Cc2ccc(F)cc2)NC(=O)[C@H](N)Cc2ccc3ccccc3c2)CSSC[C@@H](C(N)=O)NC(=O)[C@@H]2CCCN2C(=O)[C@H](CCCN=C(N)N)NC1=O`, the Dose with Rattus norvegicus [2] was 50 µg and 100 µg.

The molecule `CC(=O)N[C@H](Cc1ccc2ccccc2c1)C(=O)N[C@H](Cc1ccc(Cl)cc1)C(=O)N[C@H](Cc1cccnc1)C(=O)N[C@H]1CSSC[C@@H](C(N)=O)NC(=O)[C@@H]2CCCN2C(=O)[C@H](CCCNC(=N)N)NC(=O)[C@H](CC(C)C)NC(=O)[C@@H](Cc2cccnc2)NC(=O)[C@H](CCCNC(=N)N)NC1=O` (Ac-[d2Nal][dPhe(4-Cl)][d3Pal]CR[d3Pal]LRPC-NH2; disulfide 4-10) displayed a dissociation constant Kd in experiment [1] of 0.8 nM.

On to `CC(=O)N[C@H](Cc1ccc2ccccc2c1)C(=O)N[C@H](Cc1ccc(F)cc1)C(=O)N[C@H](Cc1c[nH]c2ccccc12)C(=O)N[C@@H](CO)C(=O)N[C@@H](Cc1ccc(O)cc1)C(=O)N[C@H](CCCN=C(N)N)C(=O)N[C@@H](CC(C)C)C(=O)N[C@@H](CCCN=C(N)N)C(=O)N1CCC[C@H]1C(=O)NCC(N)=O` (Ac-[d2Nal][dPhe(4-F)][dW]SY[dR]LRPG-NH2), for which the Relative potency in experiment [6] was determined as 0.6. The molecule also displayed a dissociation constant Kd in experiment [1] of 0.64 nM. Besides, the Activity with Rattus norvegicus [7] is 6.4. Also, the Dose with Rattus norvegicus [2] was found to be 1 µg.

For `CC(=O)N[C@H](Cc1ccc2ccccc2c1)C(=O)N[C@H](Cc1ccc(Cl)cc1)C(=O)N[C@H](Cc1cccnc1)C(=O)N[C@H]1CNC(=O)C[C@@H](C(N)=O)NC(=O)[C@@H]2CCCN2C(=O)[C@H](CCCNC(=N)N)NC(=O)[C@H](CC(C)C)NC(=O)[C@@H](Cc2cccnc2)NC(=O)[C@H](CCCNC(=N)N)NC1=O` (Ac-[d2Nal][dPhe(4-Cl)][d3Pal][Dap]R[d3Pal]LRPD-NH2; lactam 4-10), the Kd in experiment [1] is 4.5 nM and 10 nM.

Molecule `CC(=O)N[C@H](Cc1ccc2ccccc2c1)C(=O)N[C@H](Cc1ccc(F)cc1)C(=O)N[C@H](Cc1c[nH]c2ccccc12)C(=O)N[C@H]1CCC(=O)NC[C@@H](C(N)=O)NC(=O)[C@@H]2CCCN2C(=O)[C@H](CCCN=C(N)N)NC(=O)[C@H](CC(C)C)NC(=O)[C@@H](CCCN=C(N)N)NC(=O)[C@H](Cc2ccc(O)cc2)NC1=O` came in with a Kd in experiment [1] of 1.1 nM.

As to `CC(=O)N[C@H](Cc1ccc2ccccc2c1)C(=O)N[C@H](Cc1ccc(Cl)cc1)C(=O)N[C@H](Cc1cccnc1)C(=O)N[C@@H](CO)C(=O)N[C@@H](CCCNC(=N)N)C(=O)N[C@H](Cc1cccnc1)C(=O)N[C@@H](CC(C)C)C(=O)N[C@@H](CCCNC(=N)N)C(=O)N1CCC[C@H]1C(=O)N[C@H](C)C(N)=O` (Ac-[d2Nal][dPhe(4-Cl)][d3Pal]SR[d3Pal]LRP[dA]-NH2) [listing 2 of 2 here], the Dose in the experiment on Rattus norvegicus [2] is 0.5 µg and 1 µg.

`CC(=O)N1CC=C[C@H]1C(=O)N[C@H](Cc1ccc(F)cc1)C(=O)N[C@H](Cc1c[nH]c2ccccc12)C(=O)N[C@@H](CO)C(=O)N[C@@H](Cc1ccc(O)cc1)C(=O)N[C@H](Cc1c[nH]c2ccccc12)C(=O)N[C@@H](CC(C)C)C(=O)N[C@@H](CCCNC(=N)N)C(=O)N1CCC[C@H]1C(=O)NCC(N)=O` (Ac-[ΔPro][dPhe(4-F)][dW]SY[dW]LRPG-NH2) displayed an equilibrium dissociation constant (Kd) in experiment [1] of 0.27 nM.

As for `CC(=O)N[C@H](Cc1ccc2ccccc2c1)C(=O)N[C@H](Cc1ccc(Cl)cc1)C(=O)N[C@H](Cc1cccnc1)C(=O)N[C@H]1CC(=O)NC[C@@H](C(N)=O)NC(=O)[C@@H]2CCCN2C(=O)[C@H](CCCNC(=N)N)NC(=O)[C@H](CC(C)C)NC(=O)[C@@H](Cc2cccnc2)NC(=O)[C@H](CCCNC(=N)N)NC1=O`, the Kd in experiment [1] turned out to be 1.1 nM.

For `CC(=O)N[C@H](Cc1ccc2ccccc2c1)C(=O)N[C@H](Cc1ccc(F)cc1)C(=O)N[C@H](Cc1c[nH]c2ccccc12)C(=O)N[C@H]1CC(=O)NC[C@@H](C(N)=O)NC(=O)[C@@H]2CCCN2C(=O)[C@H](CCCN=C(N)N)NC(=O)[C@H](CC(C)C)NC(=O)[C@@H](CCCN=C(N)N)NC(=O)[C@H](Cc2ccc(O)cc2)NC1=O` (Ac-[d2Nal][dPhe(4-F)][dW]DY[dR]LRP[Dap]-NH2; lactam 4-10), the Dose with Rattus norvegicus [2] is 1 µg and 2.5 µg.
